Test results: ChEMBL document CHEMBL2040752, “Synthesis and effects of some novel tetrahydronaphthalene derivatives on proliferation and nitric oxide production in lipopolysaccharide activated Raw 264.7 macrophages” (Eur J Med Chem, 2011)
The source made the active and inactive calls. The calls are words filed in the database; no cut-off is given here.

Experiments:
RAW264.7 [1] = experiment: Cytotoxicity against mouse RAW264.7 cells at 50 uM by MTT assay; type: cell-based; conditions: raw264.7, 50 µM
Outline: (§1)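 RAW 264.7 macrophages (4 ×10⁴ per well) pretreated with compound for 1 h, then held with or without LPS ([…]) for 20 h. After the supernatant was removed for nitrite assay, cells got 0.5 mg/mL MTT for 1 h at 37 °C. Formazan was dissolved in DMSO for at least 2 h in the dark and read at 550 nm; data are absorbance, mean ± S.D.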

RAW264.7 [2] = experiment: Inhibition of nitrite level in LPS-induced mouse RAW264.7 cells at 50 uM by Griess assay relative to LPS treated control; type: functional
Outline: (§2)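 RAW 264.7 cells (4 ×10⁴ per well) pre-incubated with compound for 1 h, then stimulated with LPS ([…]) for 20 h. Supernatant mixed 1:1 with Griess reagent (1% sulfanilamide, 0.1% naphthylethylenediamine dihydrochloride, 2% phosphoric acid) for 10 min at room temperature, read at 550 nm against a NaNO₂ standard curve. Nitrite in the LPS-only group is set as 100%; % inhibition given as mean ± value.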

RAW264.7 [3] = experiment: Inhibition of nitrite level in LPS-induced mouse RAW264.7 cells at 5 uM by Griess assay relative to LPS treated control; type: functional; outline: as §2
RAW264.7 [4] = experiment: Cytotoxicity against mouse RAW264.7 cells at 5 uM by MTT assay; type: cell-based; conditions: raw264.7, 5 µM; outline: as §1

Row | Compound | Activity (RAW264.7 [1]) | inhibition at 50 µM (RAW264.7 [2]) | inhibition at 5 µM (RAW264.7 [3]) | inhibition (RAW264.7 [3]) | Activity (RAW264.7 [4]) | inhibition (RAW264.7 [2])
1 | CC1(C)CCC(C)(C)c2cc(C(=O)Nc3cc[nH]c(=O)n3)ccc21 | Toxic | 21.1% | 11.5% |  |  | 
2 | CC1(C)CCC(C)(C)c2cc(C(=O)NCc3ccc(Cl)cc3Cl)ccc21 |  | 6.6% |  | inactive |  | 
3 | CC1(C)CCC(C)(C)c2cc(C(=O)NCCN3CCOCC3)ccc21 | Toxic | 40.1% | 14.3% |  |  | 
4 | O=C(O)/C=C/c1ccc(O)c(O)c1 [CAFFEIC ACID] | Non-toxic | 44.2% | 23.2% |  | Non-toxic | 
5 | Cc1cc2c(cc1NC(=O)CCCC[C@@H]1CCSS1)C(C)(C)CCC2(C)C |  | 22.8% | 28.5% |  |  | 
6 | COc1ccc(CCCC(=O)Nc2cc3c(cc2C)C(C)(C)CCC3(C)C)cc1OC | Toxic |  |  | inactive |  | inactive
7 | CC1(C)CCC(C)(C)c2cc(C(=O)Nc3nc4ccccc4[nH]3)ccc21 | Non-toxic | 45.7% | 15.6% |  | Non-toxic | 
8 | COc1cc(/C=C/C(=O)Nc2cc3c(cc2C)C(C)(C)CCC3(C)C)ccc1O | Toxic | 48% | 17.8% |  |  | 
9 | CC(=O)Oc1c(C)c(C)c2c(c1C)CCC(C)(C(=O)Nc1cc3c(cc1C)C(C)(C)CCC3(C)C)O2 (stereo not drawn) |  | 4.4% | 15.8% |  |  | 
10 | CC1(C)CCC(C)(C)c2cc(C(=O)NN3CCCCC3)ccc21 | Toxic | 10.5% |  | inactive |  | 
11 | CC1(C)CCC(C)(C)c2cc(C(=O)NC3CC(C)(C)N([O])C(C)(C)C3)ccc21 | Toxic | 59.2% | 18.2% |  |  | 
12 | COc1cc(/C=C/C(=O)O)ccc1O [FERULATE] | Non-toxic | 39.1% | 24.8% |  | Non-toxic | 
13 | Cc1c(C)c2c(c(C)c1O)CCC(C)(C(=O)O)O2 (stereo not drawn) [TROLOX] | Non-toxic | 39.3% | 33.4% |  | Non-toxic | 
14 | CC1(C)CCC(C)(C)c2cc(C(=O)NN3CCOCC3)ccc21 | Toxic | 34.3% | 5.8% |  |  | 
15 | Cc1cc2c(cc1NC(=O)c1ccc3c(c1)C(C)(C)CCC3(C)C)C(C)(C)CCC2(C)C | Toxic |  |  | inactive | Toxic | inactive
16 | Cc1cc2c(cc1NC(=O)C1(C)CCc3c(C)c(O)c(C)c(C)c3O1)C(C)(C)CCC2(C)C (stereo not drawn) | Toxic | 10.5% |  | inactive |  | 
17 | CC1(C)CCC(C)(C)c2cc(C(=O)Nc3ncccn3)ccc21 |  | 18.6% |  | inactive |  | 

Row | Compound | Activity (RAW264.7 [1]) | inhibition at 50 µM (RAW264.7 [2]) | inhibition at 5 µM (RAW264.7 [3]) | inhibition (RAW264.7 [3]) | Activity (RAW264.7 [4]) | inhibition (RAW264.7 [2])
18 | CC1(C)CC(NC(=O)c2ccc3c(c2)C(C)(C)CCC3(C)C)CC(C)(C)N1 | Non-toxic | 42.9% | 19.1% |  | Non-toxic | 
19 | CC1(C)CCC(C)(C)c2cc(C(=O)NN3CCCCCC3)ccc21 | Toxic | 43.6% | 25.7% |  |  | 
20 | Cc1cc2c(cc1NC(=O)CCCc1ccccc1)C(C)(C)CCC2(C)C | Toxic |  |  | inactive |  | inactive
21 | Cc1cc2c(cc1NC(=O)/C=C/c1ccc(O)c(O)c1)C(C)(C)CCC2(C)C | Toxic | 46.2% | 23.3% |  |  | 
22 | CC1(C)CCC(C)(C)c2cc(C(=O)NCc3ccc(F)cc3F)ccc21 | Toxic | 7.7% |  | inactive |  | 
23 | CC1=C(/C=C/C(C)=C/C=C/C(C)=C/C(=O)O)C(C)(C)CCC1 [TRETINOIN] | Non-toxic | 66% | 57.2% |  | Non-toxic | 
24 | CCOC(=O)N1CCC(NC(=O)c2ccc3c(c2)C(C)(C)CCC3(C)C)CC1 |  | 30% |  | inactive |  | 
25 | CC1(C)CCC(C)(C)c2cc(C(=O)NCc3ccccc3)ccc21 |  | 15.9% |  | inactive |  | 
26 | CC1(C)CCC(C)(C)c2cc(C(=O)Nc3nccs3)ccc21 | Toxic | 33.5% |  | inactive |  | 
27 | O=C(O)CCCCC1CCSS1 (stereo not drawn) [LIPOIC ACID, ALPHA] | Non-toxic | 46% | 25.2% |  | Non-toxic | 
28 | CC1(C)CCC(C)(C)c2cc(C(=O)NC3CC3)ccc21 | Toxic | 38.2% | 20.5% |  |  | 
29 | CC1(C)CCC(C)(C)c2cc(C(=O)Nc3cccc4ccccc34)ccc21 |  | 5.7% | 10.5% |  |  | 
30 | CC1(C)CC(N)CC(C)(C)N1[O] [TEMPAMINE] | Non-toxic | 45.6% | 26.9% |  | Non-toxic | 
31 | Cc1cc2c(cc1NC(=O)/C=C/c1ccccc1)C(C)(C)CCC2(C)C | Toxic |  |  | inactive |  | inactive
32 | CC1(C)CCC(C)(C)c2cc(C(=O)NC3CCN(Cc4ccccc4)CC3)ccc21 | Non-toxic | 22.5% | 21% |  | Non-toxic | 
33 | COc1ccc(/C=C/C(=O)Nc2cc3c(cc2C)C(C)(C)CCC3(C)C)cc1OC | Non-toxic | 32.8% | 24.1% |  | Non-toxic | 
